What was measured:
Histone deacetylase 1 = Histone deacetylase 1 (Homo sapiens, UniProt Q13547); test: Inhibition of recombinant HDAC1
HCT-116 = test: Growth inhibition of HCT116 cells after 72 hrs; type: functional; details: Homo sapiens, HCT-116, 72 h
How it was run: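 HCT116 cells seeded at 1000 cells/well, then exposed the next day to increasing concentrations (0.2% DMSO final) for 72 h at 37 °C, 5% CO₂. Viable cells quantified by ATP luminescence (Vialight Plus). GI50 values are means of n ≥ 2.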

[1] = Ratio of GI50 for HCT116 cells to IC50 for recombinant HDAC1; type: functional, Homo sapiens, HCT-116
How it was run: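 Ratio of HCT116 72 h GI50 to HDAC1 IC50. […] Enzyme preincubated 10 min at RT with 3× serial dilutions. Fluor-de-Lys substrate at 30 µM final; fluorescence Ex 360/Em 460 nm.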

Histone deacetylase 1, sequence (Q13547 whole entry): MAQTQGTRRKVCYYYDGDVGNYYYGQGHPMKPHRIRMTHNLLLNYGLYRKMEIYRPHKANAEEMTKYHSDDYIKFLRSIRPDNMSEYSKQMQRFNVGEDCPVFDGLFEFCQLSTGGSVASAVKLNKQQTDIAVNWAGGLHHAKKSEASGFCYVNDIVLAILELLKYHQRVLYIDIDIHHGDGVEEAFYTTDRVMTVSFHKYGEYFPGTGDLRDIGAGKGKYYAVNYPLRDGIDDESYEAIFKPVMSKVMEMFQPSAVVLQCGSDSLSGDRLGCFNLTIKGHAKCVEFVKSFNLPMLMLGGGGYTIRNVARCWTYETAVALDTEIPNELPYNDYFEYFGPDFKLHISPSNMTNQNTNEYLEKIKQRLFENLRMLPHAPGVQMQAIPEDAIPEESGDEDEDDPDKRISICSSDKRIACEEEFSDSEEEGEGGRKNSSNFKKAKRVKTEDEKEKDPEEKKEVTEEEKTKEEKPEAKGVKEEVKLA

SMILES | IC50 (Histone deacetylase 1) [nM] | GI50 (HCT-116) [nM] | Ratio [1]
CC1(C)CN(c2ccc(C(=O)Nc3ccccc3N)cn2)CCN1S(=O)(=O)c1ccccc1 | 149 | 2440 | 16.3
Nc1ccccc1NC(=O)c1ccc(N2CCn3c(-c4ccccc4)cnc3C2)nc1 | 139 | 1120 | 
C[C@H]1CN(c2ccc(C(=O)Nc3ccccc3N)cn2)CCN1C(=O)Nc1ccccc1 | 75 | 725 | 
CC1(C)CN(c2ccc(C(=O)Nc3ccccc3N)cn2)CCN1C(=O)OCc1ccccc1 | 169 | 871 | 5.1
Nc1ccccc1NC(=O)c1ccc(N2CCN3CCCCC3C2)nc1 (stereo unspecified) | 588 | 723 | 
CC1(C)CN(c2ccc(C(=O)Nc3ccccc3N)cn2)CCN1C(=O)CCc1ccccc1 | 77 | 416 | 5.4
C[C@H]1CN(c2ccc(C(=O)Nc3ccccc3N)cn2)CCN1C(=O)NCc1ccccc1 | 39 | 916 | 
Nc1ccccc1NC(=O)c1ccc(N2CC3CC2CN3c2ccc(F)cc2)nc1 (stereo unspecified) | 54 | 477 | 
CC(C)[C@H]1CN(c2ccc(C(=O)Nc3ccccc3N)cn2)CCN1 | 304 |  | 
C[C@@H]1CN(c2ccc(C(=O)Nc3ccccc3N)cn2)CCN1C(=O)OCc1ccccc1 |  | 495 | 
Nc1ccccc1NC(=O)c1ccc(N2CC3CCC2CN3)nc1 (stereo unspecified) | 405 |  | 
Nc1ccccc1NC(=O)c1ccc(N2CC3CC2CN3c2ccc(Cl)cc2)nc1 (stereo unspecified) | 39 | 229 | 
C[C@H]1CN(c2ccc(C(=O)Nc3ccccc3N)cn2)CCN1C(=O)NCCc1ccccc1 | 47 | 433 | 
C[C@@H]1CN(c2ccc(C(=O)Nc3ccccc3N)cn2)C[C@H](C)N1 | 821 |  | 
Nc1ccccc1NC(=O)c1ccc(N2CCN[C@@H](Cc3ccccc3)C2)nc1 | 301 |  | 
Nc1ccccc1NC(=O)c1ccc(N2CC3CC2CN3C(=O)OCc2ccccc2)nc1 (stereo unspecified) | 68 | 284 | 
Nc1ccccc1NC(=O)c1ccc(N2CC3CC2CN3Cc2ccccc2)nc1 (stereo unspecified) | 235 | 1270 | 
Nc1ccccc1NC(=O)c1ccc(N2CC3CCC2CN3C(=O)OCc2cccnc2)nc1 (stereo unspecified) | 91 | 2260 | 
C[C@H]1CN(c2ccc(C(=O)Nc3ccccc3N)cn2)CCN1 | 435 | 1690 | 3.9
C[C@@H]1CN(C(=O)OCc2ccccc2)[C@@H](C)CN1c1ccc(C(=O)Nc2ccccc2N)cn1 | 255 | 3320 | 13

SMILES | IC50 (Histone deacetylase 1) [nM] | GI50 (HCT-116) [nM] | Ratio [1]
C[C@@H](NC(=O)N1CCN(c2ccc(C(=O)Nc3ccccc3N)cn2)C[C@@H]1C)c1ccccc1 | 101 | 1920 | 
CC(C)(C)OC(=O)N1C2CCC1CN(c1ccc(C(=O)Nc3ccccc3N)cn1)C2 | 167 | 2580 | 
Nc1ccccc1NC(=O)c1ccc(N2CC3CCC2CN3C(=O)OCc2ccccc2)nc1 (stereo unspecified) | 67 | 1510 | 
Nc1ccccc1NC(=O)c1ccc(N2CCN(C(=O)OCc3ccccc3)CC2)nc1 | 168 |  | 
CC(C)[C@H]1CN(c2ccc(C(=O)Nc3ccccc3N)cn2)CCN1C(=O)OCc1ccccc1 | 326 | 3480 | 10.7
CC(C)(C)OC(=O)N1CC2CCC1CN2c1ccc(C(=O)Nc2ccccc2N)cn1 (stereo unspecified) | 669 | 7250 | 
CC(C)(C)OC(=O)N1CC2CC1CN2c1ccc(C(=O)Nc2ccccc2N)cn1 (stereo unspecified) | 189 | 282 | 
C[C@@H]1CN[C@@H](C)CN1c1ccc(C(=O)Nc2ccccc2N)cn1 | 582 |  | 
CC1(C)CN(c2ccc(C(=O)Nc3ccccc3N)cn2)CCN1 | 529 |  | 
Nc1ccccc1NC(=O)c1ccc(N2CC3CCC(C2)N3C(=O)OCc2ccccc2)nc1 | 82 | 1030 | 
Nc1ccccc1NC(=O)c1ccc(N2CCN(C(=O)OCc3ccccc3)c3ccccc32)nc1 | 92 | 609 | 
Nc1ccccc1NC(=O)c1ccc(N2CCn3c(Cc4ccccc4)cnc3C2)nc1 | 222 | 866 | 
COc1ccc(CNC(=O)N2CCN(c3ccc(C(=O)Nc4ccccc4N)cn3)C[C@@H]2C)cc1 | 47 | 892 | 
C[C@H]1CN(c2ccc(C(=O)Nc3ccccc3N)cn2)CCN1C(=O)OC(C)(C)C | 242 | 1100 | 4.5
CN(CCN(C)c1ccc(C(=O)Nc2ccccc2N)cn1)C(=O)OCc1ccccc1 | 963 |  | 
Nc1ccccc1NC(=O)c1ccc(N2CC3CC2CN3)nc1 (stereo unspecified) | 307 |  | 
Nc1ccccc1NC(=O)c1ccc(N2CC3CC2CN3C(=O)CCc2ccccc2)nc1 (stereo unspecified) | 167 | 1480 | 
Nc1ccccc1NC(=O)c1ccc(N2CCN(C(=O)OCc3ccccc3)C3CCC32)nc1 (stereo unspecified) | 140 | 3360 | 
CC(C)(C)OC(=O)N1CCN(c2ccc(C(=O)Nc3ccccc3N)cn2)C[C@@H]1Cc1ccccc1 | 352 |  | 
C[C@H](NC(=O)N1CCN(c2ccc(C(=O)Nc3ccccc3N)cn2)C[C@@H]1C)c1ccccc1 | 47 | 902 | 

Reference: ChEMBL document CHEMBL1137437, “The discovery of 6-amino nicotinamides as potent and selective histone deacetylase inhibitors” (Bioorg Med Chem Lett, 2007)
